# Screening results deposited in PubChem by several laboratories.
# Cneo AK release – Cryptococcus neoformans cell lysis inducers, primary screen, AK release luminescence, single concentration; C. neoformans lysis, adenylate kinase release luminescence, 4 h; normalised: neutral wells 0, clomiphene wells 100; lysis activity, % at 15 µM; 360,000 tested, 0.2% active; AID 651654, 2012;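 active means mean lysis activity across replicates of at least 80%, whatever share of replicates individually reach that level; inactive means mean lysis activity below 80%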
#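 Assay system: Cryptococcus neoformans yeast cells / Dosing: single-point compound dose / Timing: 4 h at 37 °C static, read 1 h later / Measured by: luminescence of released adenylate kinase using an AK detection reagent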
# Statin myotox sup – suppressors of statin myotoxicity in C2C12 myotubes, primary screen, cell-based, single point, plate reader | rescue of ATP level, % at 7.49 µM | C2C12 myotubes + simvastatin, ATP luminescence, 48 h; scaled: DMSO 0, geranylgeraniol control 100 | 330,000 tested, 0.78% active;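 active means mean ATP rescue above about 67%, or every replicate alone reaching that limit, limit read from the data, passing the limit was not always enough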;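 further: myotubes were challenged with 10 µM simvastatin during compound exposure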
# Efflux pump inh – inhibitors of Candida efflux pumps in yeast, primary screen, S. cerevisiae, Nile Red, multiplex | S. cerevisiae Candida pump triplex | inhibition, % at 10 µM | 330,000 tested, 0.44% active | AID 485275, 2010;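 active means plate passing quality check with inhibition over a set limit, or well fluorescence over plate mean plus 4 SD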;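 further: Nile Red retained in pooled yeast measured as flow cytometry median fluorescence; 0% = buffer negative control and 100% = Enniatin B positive control; higher means more Nile Red kept so more efflux inhibition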
# Mot1-301 SUMO – yeast Mot1-301 growth rescue at high temperature, primary screen, SUMOylation pathway inhibitor project, S. cerevisiae, ATP luminescence, 38.5C; S. cerevisiae Mot1-301 growth rescue; percent above DMSO median, 100 means doubled; 320,000 tested, 1% active; growth rescue, % at 18.8 µM; AID 2716, 2010;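 active means every valid replicate shows activation above 250% relative to neutral control wells; inactive means the rest, any valid replicate at or below 250%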;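 further: OY570 slx delta 5 strain wells were the positive control but not used for scaling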
# Mot1 SUMO dose – growth restoration of Mot1-301 yeast on galactose, dose response, SUMO pathway inhibitor project, whole organism, S. cerevisiae, ATP luminescence, cherry-picked samples; AID 493004, 2010; S. cerevisiae Mot1-301 galactose growth, 24 h; -100 = growth of slx-deleted rescue strain; shares compounds with Mot1-301 SUMO; growth activity, percent, % at 42 µM; 2,300 tested, under 10 active;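 active means Signal drops as the depositor expects, and the fitted half-maximal dose is no more than ten times the top valid tested dose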;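 further: more negative values mean stronger growth rescue toward the control strain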
# Active calls of the source: *; nt = not tested or not shown; + = active, no number; ! = a repeat was not active; [ ] = dose if it differs, or a comment. Sampled rows, rich in hits. Any-hit rate of the full collection: about 1.8%.
SMILES,Cneo AK release,Statin myotox sup,Efflux pump inh,Mot1-301 SUMO,Mot1 SUMO dose
O=c1[nH]c(C2CCN(S(=O)(=O)c3ccccc3F)CC2)nc2c1nnn2Cc1ccc(OC(F)(F)F)cc1,0.5,26.1,0.0,nt,nt
Cc1ccccc1NC(=O)CN1C(=O)CSc2ccccc21,7.5,7.7,0.1,nt,nt
COCC(=O)n1nc(-c2ccc(Cl)cc2)nc1NCc1ccc(F)cc1,nt,-10.4,0.0,539.0*,-0.8
CC1CCN(CCCCOc2cccc(Br)c2)CC1,nt,nt,0.0,372.9*,0.0
Cc1cc(C#Cc2c(-c3ccccc3)n(C)c3ccccc23)ccc1F,3.4,-8.8,0.3,715.8*,-0.5
COC(=O)c1ccc(N2C(=O)CC(NCc3ccccc3)C2=O)cc1 (centres undefined),-3.0,nt,0.0,+,0.5
Oc1c(Br)cc(Cl)cc1C=Nc1ccccc1Br,nt,nt,0.0,634.4*,1.0
COc1cccc(CN2CCNC(=O)C2CC(=O)NCc2cn3ccc(C)cc3n2)c1OC (centres undefined),0.2,nt,0.1,-7.1,nt
COc1ccc(/C=C/C(=O)N(C)Cc2cccs2)cc1S(=O)(=O)N1CCOCC1,2.9,5.5,0.1,-0.8,nt
COc1ccc2c(c1)[C@H]1[C@H](CO2)[C@H](c2ccccc2)[C@]2(C)C(=O)Nc3ccc(Br)cc3C(=O)N12,-9.5,0.2,-0.2,548.5*,-0.8
Cc1nc(C)c(C(=O)NNS(=O)(=O)c2ccccc2)s1,-2.2,-7.1,0.0,-21.8,nt
COc1ccc(C2=NOC(Cn3nc(C(=O)NCc4cccs4)cc3-c3ccccc3)C2)cc1 (centres undefined),-3.2,-12.8,0.0,691.6*,0.2
CN(C)S(=O)(=O)N1CCc2ccccc21,0.3,-1.7,0.0,-22.3,nt
O=C(c1cccc(S(=O)(=O)Nc2cccc(C(F)(F)F)c2)c1)N1CCOCC1,nt,nt,0.0,nt,nt
Cc1cccc(C(=O)N2CCC(=O)N(C(COCc3ccccc3)Cc3ccccc3)CC2)c1 (centres undefined),-1.1,3.1,0.1,17.6,nt
COc1ccccc1NC(=O)N[C@@H]1CC[C@@H](CCn2cc(-c3ccccc3OC)nn2)O[C@@H]1CO,-0.1,4.5,nt,nt,nt
CCn1c(SCC(O)c2ccccc2)nnc1-c1ccccc1 (centres undefined),nt,nt,0.1,99.0,nt
C/C(=N\NC(=S)Nc1ccccc1)C1Cc2ccccc2C(=O)O1 (centres undefined),-1.3,nt,-0.1,393.3*,0.0
O=C(NC1CCN(C(=O)NCc2ccccc2)CC1)c1ccccc1,nt,1.2,0.2,21.2,nt
c1ccc2[nH]c(CSc3nccs3)nc2c1,nt,2.7,0.0,370.7*,0.3
Cc1ccc(CNC(=O)C2CCN(S(=O)(=O)N3CCOCC3)CC2)cc1,-0.9,-0.1,0.0,-24.9,nt
C/C(=N\Nc1nccnc1Cl)c1c(F)c(F)c(F)c(F)c1F,nt,nt,0.0,-28.0,nt
O=C(NCc1ccccc1)c1cccc(COc2ccc(Cl)cc2)c1,-5.8,nt,0.1,+,0.5
CCOc1ccc(NC(=O)C(C)N2C(=O)c3ccccc3S2(=O)=O)cc1 (centres undefined),0.1,-9.3,0.2,-9.5,nt
COc1cc2c(cc1OC)C(c1ccccc1[N+](=O)[O-])N(C(C)=O)CC2 (centres undefined),-1.3,14.6,0.0,383.6*,0.2
SMILES,Cneo AK release,Statin myotox sup,Efflux pump inh,Mot1-301 SUMO,Mot1 SUMO dose
CCN1C(=S)N[C@@H](c2cccs2)C(C(=O)OC)=C1C,35.9,19.1,0.1,895.7*,-0.2
O=C1CCc2cc(S(=O)(=O)N3CCCC3C(=O)NC3CCCCCCC3)ccc2N1 (centres undefined),-0.6,2.1,0.0,5.3,nt
Cn1c(=O)c2c(-c3ccc(OC(F)F)cc3)cc(-c3ccccc3)nc2n(C)c1=O,nt,nt,-0.1,-8.1,nt
O=C(NN1C(=O)/C(=C/c2cccc(O)c2)SC1=S)c1ccccc1O,1.2,-3.0,-0.1,-8.1,nt
Cc1ccc(-c2cc(NC(=O)CCl)n(-c3ccccc3)n2)cc1,4.5,-10.4,0.0,5.9,nt
Cc1ccccc1Nc1cc2ccccc2c(=O)[nH]1,nt,nt,0.0,-6.5,nt
CC(=O)Nc1ccc(NC(=O)CCn2c(=O)oc3ccccc32)cc1,2.5,8.3,-0.1,-12.8,nt
O=C(COc1ccc(-n2cnnn2)cc1)NCCc1ccc(F)cc1,-2.7,nt,0.0,+,-0.5
COc1ccc(CN2CCNC(=O)C2CC(=O)NCc2cn3ccc(C)cc3n2)c(OC)c1 (centres undefined),-2.2,nt,0.0,838.2*,-0.6
CN(CC(=O)Nc1cccc(F)c1)C(=O)c1ccc(-c2cccc(C(F)(F)F)c2)o1,6.8,nt,-0.1,11.5,nt
CCOc1ccc(C(=O)Nc2ccc(CN3CCOCC3)cc2)cc1Br,-3.1,-9.4,0.0,364.9*,0.5[21 µM]
CN(C)S(=O)(=O)c1ccc(Cl)c(NC(=O)CN2C(=O)NC(C)(C3CC3)C2=O)c1 (centres undefined),nt,nt,0.0,651.1*,0.0
Clc1ccc(CNc2ccc(N3CCN(Cc4ccccc4)CC3)cc2)cc1,1.4,-0.2,0.0,59.2,nt
CCOCCn1c(=NC(=O)c2ccc(S(=O)(=O)N3CCOCC3)cc2)sc2cc(S(N)(=O)=O)ccc21,-6.4,-0.6,-0.2,-12.3,nt
CN(CC(=O)O/N=C(\N)c1ccccn1)S(=O)(=O)c1ccc(Br)cc1,-0.4,6.8,-0.1,164.1,nt
CCN(CC)C(=O)Cn1cc(S(=O)(=O)CC(=O)NCCc2ccc(OC)c(OC)c2)c2ccccc21,-7.2,-1.1,0.1,383.6*,-1.0
O=C(CSc1nnc(CNC(=O)c2ccccc2)o1)NCc1ccco1,0.2,nt,0.2,799.7*,0.3
CC(=O)N1c2ccc(S(=O)(=O)N(C)CC(=O)NCc3ccccc3)cc2CC1C (centres undefined),0.6,15.4,0.0,7.0,nt
c1ccc(-c2ccc(OCCCn3cncn3)cc2)cc1,-2.1,10.6,-0.1,78.1,nt
O=C(N1CCOCC1)C1(S(=O)(=O)c2ccccc2)CC=CC1,-0.2,3.8,0.0,639.3*,-0.4
CCCCOc1ccc(C(=O)Nc2ccc(N3CCN(C)CC3)cc2)cc1,0.0,-31.2,0.1,+,0.3
O=C(Nc1nccs1)c1ccc(S(=O)(=O)c2ccccc2)cc1,4.7,nt,0.2,694.9*,0.2
COc1ccc(-c2csc(Nc3cc(C)ccn3)n2)cc1C,-2.5,14.3,0.0,515.3*,0.1
C/C(=C\C(=O)N1CCc2ccccc21)C(=O)O,1.2,2.5,-0.3,587.4*,1.6
Cn1c(=O)cc(N2CCN(C(=O)c3ccco3)CC2)[nH]c1=O,1.3,3.8,-0.2,2.1,nt
C/C=C/c1cnc2c(c1)C(=O)N([C@@H](C)CO)C[C@@H](C)[C@H](CN(C)C(=O)NC1CCCC1)O2,-2.0,4.2,nt,nt,nt
O=C(CSc1nnc(CNC(=O)c2ccco2)o1)Nc1nc2ccccc2s1,nt,nt,-0.1,+,0.8
C[C@]12CC[C@H]3C(=CCc4cc(O)ccc43)[C@@H]1CCC2=O,-2.7,-0.8,0.0,538.1*!,0.1
